Data on 13 compounds can be found in ChEMBL document CHEMBL3112507 (Bioorg Med Chem, 2014).

Data set [1] has as its target T1, Polyunsaturated fatty acid 5-lipoxygenase (Homo sapiens) (UniProt P09917).
T1 sequence (whole entry): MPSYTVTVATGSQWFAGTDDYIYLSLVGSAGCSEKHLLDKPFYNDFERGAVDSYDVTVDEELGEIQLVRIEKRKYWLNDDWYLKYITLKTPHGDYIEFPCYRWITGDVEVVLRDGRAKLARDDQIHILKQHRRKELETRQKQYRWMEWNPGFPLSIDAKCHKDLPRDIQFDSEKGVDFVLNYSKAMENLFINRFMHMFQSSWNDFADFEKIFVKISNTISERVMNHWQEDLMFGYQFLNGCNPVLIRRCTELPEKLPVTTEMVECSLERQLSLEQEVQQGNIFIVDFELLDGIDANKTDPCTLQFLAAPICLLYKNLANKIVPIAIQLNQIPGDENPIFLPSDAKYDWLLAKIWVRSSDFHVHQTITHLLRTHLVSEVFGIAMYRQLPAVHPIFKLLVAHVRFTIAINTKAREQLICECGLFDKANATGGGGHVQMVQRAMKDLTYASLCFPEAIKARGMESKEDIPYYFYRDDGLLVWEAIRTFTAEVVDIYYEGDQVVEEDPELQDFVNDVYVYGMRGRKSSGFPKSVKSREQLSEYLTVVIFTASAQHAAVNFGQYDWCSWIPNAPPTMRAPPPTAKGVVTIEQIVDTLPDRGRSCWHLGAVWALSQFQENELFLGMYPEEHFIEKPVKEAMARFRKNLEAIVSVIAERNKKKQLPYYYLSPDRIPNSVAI
Nature of the data set: Inhibition of 5-LOX (unknown origin) using arachidonic acid as substrate at 10 uM after 5 mins by EIA. Put shortly:
(§1)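 Test compounds dissolved in DMSO at 0.01, 0.1, 1, 10 and 100 µM. Each was added to 5-LOX enzyme in assay buffer, and the reaction was started with arachidonic acid substrate. Plates were shaken 5 min, chromogen was added, shaken 5 min more, then read at 490 nm. Blanks were buffer plus AA; positive controls were enzyme plus AA. Run in duplicate, means with deviation <5% used. Percent inhibition was calculated from lipoxygenase activity; IC50 derived from the concentration series.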

Data set [2] concerns the target T2, Polyunsaturated fatty acid 5-lipoxygenase (Homo sapiens, UniProt P09917).
T2 sequence (P09917 whole entry): T1 sequence (whole entry)
Kind of data set: (§2) Inhibition of 5-LOX (unknown origin) by UV-Vis spectrophotometry. Put shortly:
(§3)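 UV–visible spectral titration of the compounds with 5-LOX. Association constant Ka was obtained from 1/(Af−Aobs) = 1/(Af−Afc) + 1/(Ka[Af−Afc][L]). Ki was calculated as IC50/(1+[L]/Kd) using IC50 values from the enzyme immunoassay.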

Data set [3] deals with T1, Polyunsaturated fatty acid 5-lipoxygenase (Homo sapiens). Described as §2. Put shortly:
as §3

Data set [4] concerns the target Phospholipase A2 (Homo sapiens) (UniProt P04054). Nature of the data set: Inhibition of PLA2 (unknown origin) by Ellman's method. A general note: DTNB colorimetry detects thiols as they appear.
In data set [5] the target is T1, Polyunsaturated fatty acid 5-lipoxygenase (Homo sapiens). Kind of data set: Inhibition of 5-LOX (unknown origin) using arachidonic acid as substrate at 100 uM after 5 mins by EIA. In short, it runs like this:
as §1

For data set [6] the target is unchanged. Kind of data set: Inhibition of 5-LOX (unknown origin) using arachidonic acid as substrate at 0.01 uM after 5 mins by EIA. Put shortly:
as §1

Data set [7] concerns the target T2, Polyunsaturated fatty acid 5-lipoxygenase. Nature of the data set: Inhibition of 5-LOX (unknown origin) using arachidonic acid as substrate after 5 mins by EIA. Put shortly: as §1
Data set [8] has as its target T1, Polyunsaturated fatty acid 5-lipoxygenase (Homo sapiens). Kind of data set: Inhibition of 5-LOX (unknown origin) using arachidonic acid as substrate at 0.1 uM after 5 mins by EIA. Put shortly: as §1
Data set [9] addresses T3, Prostaglandin G/H synthase 2 (Homo sapiens) (UniProt P35354).
T3 sequence (whole entry): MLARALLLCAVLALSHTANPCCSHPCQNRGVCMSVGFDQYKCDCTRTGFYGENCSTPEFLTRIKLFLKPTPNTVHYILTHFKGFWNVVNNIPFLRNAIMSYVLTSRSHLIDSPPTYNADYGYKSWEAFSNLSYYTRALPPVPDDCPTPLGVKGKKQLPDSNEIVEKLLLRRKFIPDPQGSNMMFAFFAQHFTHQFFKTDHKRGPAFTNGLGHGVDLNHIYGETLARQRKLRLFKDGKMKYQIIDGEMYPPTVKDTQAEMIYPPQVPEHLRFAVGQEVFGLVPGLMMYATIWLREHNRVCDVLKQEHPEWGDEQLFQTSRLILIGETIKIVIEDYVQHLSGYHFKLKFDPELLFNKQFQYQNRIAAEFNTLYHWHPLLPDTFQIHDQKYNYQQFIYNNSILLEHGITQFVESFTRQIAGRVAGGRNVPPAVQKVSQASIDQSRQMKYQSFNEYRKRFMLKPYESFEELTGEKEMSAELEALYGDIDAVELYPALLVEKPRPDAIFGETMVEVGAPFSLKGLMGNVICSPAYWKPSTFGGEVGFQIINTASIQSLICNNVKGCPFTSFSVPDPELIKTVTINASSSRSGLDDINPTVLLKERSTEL
Kind of data set: Inhibition of COX2 (unknown origin) by EIA.

Data set [10] concerns the target T1, Polyunsaturated fatty acid 5-lipoxygenase (Homo sapiens). Nature of the data set: Inhibition of 5-LOX (unknown origin) using arachidonic acid as substrate at 1 uM after 5 mins by EIA. In short, it runs like this: as §1
The target of data set [11] is Prostaglandin G/H synthase 1 (Homo sapiens) (UniProt P23219). Nature of the data set: Inhibition of COX1 (unknown origin) by EIA.
Data set [12] can be described thus: Octanol-water partition coefficient, log P of the compound. The class given is physicochemical.
The target of data set [13] is T2, Polyunsaturated fatty acid 5-lipoxygenase. Nature of the data set: Inhibition of 5-LOX (unknown origin) using arachidonic acid as substrate after 5 mins by EIA in presence of pig liver esterase. Put shortly:
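Same 5-LOX colorimetric immunoassay kit procedure (compounds at 0.01–100 µM in DMSO, AA substrate, chromogen, 490 nm, duplicates). Ester compounds were first treated with pig liver esterase, extracted per a reported procedure, before addition to the 5-LOX enzyme.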

Molecules are shown by their SMILES. pIC50, pKi: −log10 of the molar value. Calls of active or inactive are those of the source. No cut-off for these calls is given here.

Sequence of Phospholipase A2 (Homo sapiens) (P04054 23-148 limits assumed): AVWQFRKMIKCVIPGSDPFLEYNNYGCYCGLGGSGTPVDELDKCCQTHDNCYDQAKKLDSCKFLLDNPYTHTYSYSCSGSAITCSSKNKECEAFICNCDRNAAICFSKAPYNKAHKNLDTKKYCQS
Sequence of Prostaglandin G/H synthase 1 (Homo sapiens) (P23219 whole entry): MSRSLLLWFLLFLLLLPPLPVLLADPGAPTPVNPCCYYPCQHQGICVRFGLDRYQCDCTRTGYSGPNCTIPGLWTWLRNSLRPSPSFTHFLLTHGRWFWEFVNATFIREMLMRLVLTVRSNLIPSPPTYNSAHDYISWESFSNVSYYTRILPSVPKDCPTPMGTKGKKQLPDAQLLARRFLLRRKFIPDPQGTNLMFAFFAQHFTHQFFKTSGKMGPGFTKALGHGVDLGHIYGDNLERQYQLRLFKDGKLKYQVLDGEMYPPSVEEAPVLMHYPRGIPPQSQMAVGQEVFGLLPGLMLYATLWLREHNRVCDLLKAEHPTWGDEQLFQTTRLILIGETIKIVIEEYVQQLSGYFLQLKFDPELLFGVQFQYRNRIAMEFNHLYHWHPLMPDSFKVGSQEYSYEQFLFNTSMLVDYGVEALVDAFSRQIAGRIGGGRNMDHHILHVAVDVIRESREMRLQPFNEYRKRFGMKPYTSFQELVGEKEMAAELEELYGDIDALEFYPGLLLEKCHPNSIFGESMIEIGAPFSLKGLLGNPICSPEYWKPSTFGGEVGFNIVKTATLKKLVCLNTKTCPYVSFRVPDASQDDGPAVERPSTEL

For the compound `Cc1ccc(S(=O)(=O)n2cc(C(=O)C(=O)N[C@H](Cc3cnc[nH]3)C(=O)O)c3ccccc32)cc1`, the inhibition (commonly the share of the control response that was lost under treatment) in data set [1] is 55.5%; in data set [5] it was 64.7%; in data set [6], 20%; in [8], 28.5%; in data set [10] it was 48.7%. For the same compound, the negative-log Ki (pKi) – broadly, the negative decadic logarithm of the Ki, by convention in mol/L – in [2] was 5.60. The compound also yielded a Ka in data set [3] of 3.7 ×10⁴ /M. For the same compound, the inhibition entry in data set [4], in [9] and in data set [11] was “inactive” each time. Besides, the pIC50 (commonly −log10 of the IC50, conventionally taken in molar units) in [7] is 5.55.
In the case of `COC(=O)[C@@H](Cc1c[nH]c2ccccc12)NC(=O)C(=O)c1c[nH]c2ccccc12`, the inhibition in data set [1] turned out to be 49.8%; in data set [5], 65%; in data set [6], 35%; in [8], 41.1%; in [10], 43.4%. In addition, the inhibition result in data set [4], in data set [9] and in [11] was “inactive” in each case.
As to `Cc1ccc(S(=O)(=O)n2cc(C(=O)C(=O)N[C@H](CCC(=O)O)C(=O)O)c3ccccc32)cc1`, the inhibition worked out at 87.6% in data set [1]; 90.6% in data set [5]; 42% in data set [6]; 50.5% in data set [8]; 59.5% in data set [10]. In data set [2], this compound showed a pKi of 7.02. In addition, the Ka in data set [3] is 1.1 ×10⁵ /M. The inhibition entry in data set [4], in data set [9] and in data set [11] was “inactive” throughout. The pIC50 in data set [7] is 7.01.
`COC(=O)CNC(=O)C(=O)c1c[nH]c2ccccc12`: the inhibition is 55.5% in [1]; 70% in [5]; 40% in data set [6]; 46.2% in data set [8]; 47.8% in data set [10]. Further, the inhibition entry in [4], in [9] and in [11] was “inactive” throughout. Moreover, the negative-log IC50 (pIC50) in data set [7] was 5.46.
In turn, `CC(C)(C)Sc1c(CC(C)(C)C(=O)O)n(Cc2ccc(Cl)cc2)c2ccc(OCc3ccc4ccccc4n3)cc12` [QUIFLAPON] had a negative-log IC50 (pIC50) in data set [7] of 8.80.
Take `COC(=O)[C@@H](Cc1c[nH]c2ccccc12)NC(=O)C(=O)c1cn(S(=O)(=O)c2ccc(C)cc2)c2ccccc12`: the inhibition in data set [1] is 75.5%; in data set [5] it was 80.4%; in [6], 45.5%; in data set [8], 55.3%; in data set [10] it was 62.7%. In addition, in [12], the lipophilicity (logP) – broadly, a log measure of how a compound divides between an organic and an aqueous phase – amounted to 2.34. The same compound showed a negative-log Ki (pKi) in [2] of 7.43. Moreover, in data set [3], the Ka turned out to be 6.67 ×10⁵ /M. Moreover, the inhibition entry in data set [4], in [9] and in [11] was “inactive” each time. Besides, the pIC50 in data set [13] is 7.85; in data set [7], 7.28.
Regarding `COC(=O)CC[C@@H](NC(=O)C(=O)c1c[nH]c2ccccc12)C(=O)OC`, the inhibition in data set [1] came to 51.2%; in data set [5], 55%; in [6], 36%; in [8], 40%; in [10], 44.8%. In addition, the inhibition result in data set [4], in data set [9] and in data set [11] was “inactive” throughout. Further, in data set [7], the negative logarithm of the IC50 (pIC50) is 5.08.
For the compound `COC(=O)CC[C@@H](NC(=O)C(=O)c1cn(S(=O)(=O)c2ccc(C)cc2)c2ccccc12)C(=O)OC`, the inhibition was determined as 60.3% in data set [1]; 65% in data set [5]; 18.5% in [6]; 35.2% in data set [8]; 51.8% in [10]. The logP in data set [12] worked out at 2.12. The compound further gave a pKi in data set [2] of 6.09. In data set [3], this compound showed a Ka of 1.06 ×10⁵ /M. For the same compound, the inhibition entry in [4], in data set [9] and in data set [11] was “inactive” each time. In addition, the figures for the pIC50 in data set [13] and in [7] were 6.89 and 6.05, respectively.
In the case of `COC(=O)[C@H]1CCCN1C(=O)C(=O)c1cn(S(=O)(=O)c2ccc(C)cc2)c2ccccc12`, the inhibition in data set [1] was found to be 69.3%; in data set [5], 72%; in data set [6], 38.5%; in data set [8] it was 48.7%; in data set [10], 54.5%. Besides, the log partition coefficient (logP) in data set [12] is 2.19. Also, the pKi in data set [2] was 6.49. The compound further displayed a Ka in data set [3] of 1.2 ×10⁵ /M. In addition, the inhibition entry in data set [4], in data set [9] and in data set [11] was “inactive” each time. For the same compound, the pIC50 in [13] is 6.12; in [7], 6.48.
Consider `COC(=O)[C@@H](Cc1cnc[nH]1)NC(=O)C(=O)c1c[nH]c2ccccc12`, for which the inhibition in [1] is 45.5%; in data set [5], 65%; in data set [6], 30%; in data set [8], 37.7%; in data set [10] it was 40.8%. The inhibition result in [4], in data set [9] and in data set [11] was “inactive” throughout.
With `COC(=O)[C@H]1CCCN1C(=O)C(=O)c1c[nH]c2ccccc12`, the inhibition in data set [1] came to 59.8%; in data set [5], 60.6%; in data set [6], 22.5%; in data set [8] it was 25.5%; in [10], 40.2%. Further, the inhibition entry in data set [4], in data set [9] and in data set [11] was “inactive” in each case. The same compound had a pIC50 in data set [7] of 5.26.
Regarding `Cc1ccc(S(=O)(=O)n2cc(C(=O)C(=O)N[C@H](Cc3c[nH]c4ccccc34)C(=O)O)c3ccccc32)cc1`, the inhibition was 81.5% in data set [1]; 85% in data set [5]; 51% in data set [6]; 56.5% in [8]; 67.3% in [10]. Besides, in data set [2], the pKi is 8.00. The Ka in data set [3] stood at 3.6 ×10⁵ /M. The inhibition entry in data set [4], in data set [9] and in data set [11] was “inactive” each time. Further, the pIC50 in data set [7] is 8.00.
Consider `Cc1ccc(S(=O)(=O)n2cc(C(=O)C(=O)N3CCC[C@@H]3C(=O)O)c3ccccc32)cc1`, for which the inhibition in data set [1] was 68.8%; in data set [5] it was 74.3%; in data set [6], 27.3%; in data set [8], 45%; in [10], 53.5%. The compound also had a pKi in data set [2] of 6.29. In data set [3], this compound showed a Ka of 2.6 ×10⁵ /M. Moreover, the inhibition result in data set [4], in data set [9] and in data set [11] was “inactive” in each case. The same compound showed a pIC50 in data set [7] of 6.22.
